According to ChEMBL document CHEMBL3576850 (J Nat Prod, 2015):
Values after ≈ are worked out from the molar mass of the structure shown. Active and inactive are the calls of the source. No cut-off for these calls is given here.

Key:
[1] = Inhibition of recombinant his-tagged methicillin-resistant Staphylococcus aureus pyruvate kinase expressed in Escherichia coli BL-21(DE3) using PEP as substrate after 5 mins by L-LDH coupled assay
[2] = biological target: Pyruvate kinase PKLR (Homo sapiens) (UniProt P30613); assay: Inhibition of recombinant his-tagged human pyruvate kinase R expressed in Escherichia coli BL-21(DE3) using PEP as substrate at 5 uM after 5 mins by L-LDH coupled assay relative to control
Chain of Pyruvate kinase PKLR (Homo sapiens) (P30613 whole entry, looked up, canonical isoform): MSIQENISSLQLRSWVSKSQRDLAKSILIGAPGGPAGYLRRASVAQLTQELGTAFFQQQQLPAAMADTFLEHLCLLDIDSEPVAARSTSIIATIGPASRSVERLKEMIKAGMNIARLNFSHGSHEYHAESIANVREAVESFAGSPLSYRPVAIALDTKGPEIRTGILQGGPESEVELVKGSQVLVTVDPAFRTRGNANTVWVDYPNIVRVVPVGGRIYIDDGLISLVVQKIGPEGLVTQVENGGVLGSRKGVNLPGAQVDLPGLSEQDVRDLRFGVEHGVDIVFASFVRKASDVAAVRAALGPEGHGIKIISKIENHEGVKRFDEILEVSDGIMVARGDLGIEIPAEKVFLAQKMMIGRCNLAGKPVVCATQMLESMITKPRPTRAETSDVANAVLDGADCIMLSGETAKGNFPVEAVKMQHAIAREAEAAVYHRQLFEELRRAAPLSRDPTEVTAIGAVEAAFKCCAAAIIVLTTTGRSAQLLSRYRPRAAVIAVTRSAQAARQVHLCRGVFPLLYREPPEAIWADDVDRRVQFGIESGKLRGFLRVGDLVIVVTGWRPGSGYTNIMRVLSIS
Outline: (§1)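 His-tagged human PK isoform in a continuous rabbit muscle L-LDH-coupled assay, read as 340 nm absorbance change. Compounds added from DMSO, final DMSO ≤1%. Three measurements, each in triplicate.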

[3] = biological target: Pyruvate kinase PKM (Homo sapiens) (UniProt P14618); assay: Inhibition of recombinant his-tagged human pyruvate kinase M1 expressed in Escherichia coli BL-21(DE3) using PEP as substrate at 5 uM after 5 mins by L-LDH coupled assay relative to control; outline: as §1
Chain of Pyruvate kinase PKM (Homo sapiens) (P14618 2-531 limits assumed): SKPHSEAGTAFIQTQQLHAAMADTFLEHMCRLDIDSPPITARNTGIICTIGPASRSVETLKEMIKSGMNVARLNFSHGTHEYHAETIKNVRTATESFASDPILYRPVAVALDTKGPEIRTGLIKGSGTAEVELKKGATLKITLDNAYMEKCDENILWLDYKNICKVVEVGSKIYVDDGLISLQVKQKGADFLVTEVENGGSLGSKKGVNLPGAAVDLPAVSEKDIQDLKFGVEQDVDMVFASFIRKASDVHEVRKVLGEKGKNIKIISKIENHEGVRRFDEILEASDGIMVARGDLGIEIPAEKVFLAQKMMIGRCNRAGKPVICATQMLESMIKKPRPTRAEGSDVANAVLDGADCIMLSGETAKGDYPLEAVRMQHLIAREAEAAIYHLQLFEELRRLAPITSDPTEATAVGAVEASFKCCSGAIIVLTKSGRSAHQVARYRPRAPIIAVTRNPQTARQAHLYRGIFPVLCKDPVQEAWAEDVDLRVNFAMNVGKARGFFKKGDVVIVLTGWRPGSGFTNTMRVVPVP

[4] = biological target: Pyruvate kinase PKLR (Homo sapiens) (UniProt P30613); assay: Inhibition of recombinant his-tagged human pyruvate kinase L expressed in Escherichia coli BL-21(DE3) using PEP as substrate at 5 uM after 5 mins by L-LDH coupled assay relative to control; outline: as §1
[5] = biological target: Pyruvate kinase PKM (Homo sapiens) (UniProt P14618); assay: Inhibition of recombinant his-tagged human pyruvate kinase M2 expressed in Escherichia coli BL-21(DE3) using PEP as substrate at 5 uM after 5 mins by L-LDH coupled assay relative to control; outline: as §1
[6] = biological target: Pyruvate kinase PKM (Homo sapiens) (UniProt P14618); assay: Inhibition of recombinant his-tagged human pyruvate kinase M1 expressed in Escherichia coli BL-21(DE3) using PEP as substrate at 10 uM after 5 mins by L-LDH coupled assay relative to control; outline: as §1
[7] = biological target: Pyruvate kinase PKM (Homo sapiens) (UniProt P14618); assay: Inhibition of recombinant his-tagged human pyruvate kinase M2 expressed in Escherichia coli BL-21(DE3) using PEP as substrate at 10 uM after 5 mins by L-LDH coupled assay relative to control; outline: as §1
[8] = biological target: Pyruvate kinase PKLR (Homo sapiens) (UniProt P30613); assay: Inhibition of recombinant his-tagged human pyruvate kinase L expressed in Escherichia coli BL-21(DE3) using PEP as substrate at 10 uM after 5 mins by L-LDH coupled assay relative to control; outline: as §1
[9] = biological target: Pyruvate kinase PKLR (Homo sapiens) (UniProt P30613); assay: Inhibition of recombinant his-tagged human pyruvate kinase R expressed in Escherichia coli BL-21(DE3) using PEP as substrate at 10 uM after 5 mins by L-LDH coupled assay relative to control; outline: as §1
Staphylococcus aureus [10] = assay: Antibacterial activity against methicillin-resistant Staphylococcus aureus 252 by 2-fold serial broth microdilution method; format: functional
Staphylococcus aureus [11] = assay: Antibacterial activity against methicillin-susceptible Staphylococcus aureus RN4220 by 2-fold serial broth microdilution method; format: functional

| Compound | IC50 [1] | inhibition [2] | inhibition [3] | inhibition [4] | inhibition [5] | inhibition [6] | inhibition [7] | inhibition [8] | inhibition [9] | MIC (Staphylococcus aureus [10]) | MIC (Staphylococcus aureus [11]) |
| --- | --- | --- | --- | --- | --- | --- | --- | --- | --- | --- | --- |
| O=C(c1nc(-c2c[nH]c3ccc(Br)cc23)c[nH]1)c1c[nH]c2ccc(Br)cc12 | 6.4 nM | < 40% | 0% | < 40% | 0% |  |  |  |  |  |  |
| O=C(c1nc(-c2c[nH]c3cc(I)ccc23)c[nH]1)c1c[nH]c2cc(I)ccc12 | 3.3 nM | < 40% | 0% | < 40% | 0% |  |  |  |  |  |  |
| O=C(c1nc(-c2c[nH]c3ccccc23)c[nH]1)c1c[nH]c2ccccc12 |  |  |  |  |  | inactive | inactive | inactive | inactive |  |  |
| O=C(c1nc(-c2c[nH]c3cc(Cl)ccc23)c[nH]1)c1c[nH]c2cc(Cl)ccc12 | 1.5 nM | < 40% | 0% | < 40% | 0% |  |  |  |  |  |  |
| O=C(c1ncc(-c2c[nH]c3cc(Br)ccc23)[nH]1)c1c[nH]c2cc(Br)ccc12 |  | < 40% | 0% | < 40% | 0% |  |  |  |  |  |  |
| O=C(c1nc(-c2c[nH]c3c(Cl)cccc23)c[nH]1)c1c[nH]c2c(Cl)cccc12 | 26000 nM |  |  |  |  | inactive | inactive | inactive | inactive |  |  |
| O=C(c1nc(-c2c[nH]c3cc(F)ccc23)c[nH]1)c1c[nH]c2cc(F)ccc12 | 24 nM |  |  |  |  | inactive | inactive | inactive | inactive |  |  |
| O=C1NC[C@@H](c2c[nH]c3cc(Br)ccc23)N[C@H]1c1c[nH]c2cc(Br)ccc12 (relative stereo) [CIS-3,4-DIHYDROHAMACANTHIN B] | 16 nM |  |  |  |  |  |  |  |  | 12.5 µg/mL (≈ 25.6 µM) | 6.25 µg/mL (≈ 12.8 µM) |
